According to ChEMBL document CHEMBL1137561 (J Med Chem, 2007):

Legend:
[1] = test system: Human immunodeficiency virus 1; assay: Antiviral activity against HIV1 NL43 in MT4 cells assessed as inhibition of viral induced cytopathic effect after 5 days by MTT method; details: Human immunodeficiency virus 1, NL43, MT4, 120 h
[2] = Cytotoxicity against MT4 cells after 4 days by MTT method; type: cell-based; details: human
Summary of the method: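 Mock-infected (noninfected) MT-4 cells, run in parallel with the antiviral test. Viable cells read by the MTT tetrazolium colorimetric method. […] Means ± SD from at least two experiments. The top concentration was limited where compounds precipitated in the culture medium.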

[3] = Selectivity index, ratio of CC50 for MT4 cells to EC50 for HIV1 NL43 infected MT4 cells; type: functional
[4] = Resistance index, Ratio of EC50 for drug-resistant HIV1 with RT Y181C mutation in MT4 cells to EC50 for HIV1 NL43 in MT4 cells
[5] = test system: Human immunodeficiency virus 1; assay: Antiviral activity against HIV1 with reverse transcriptase K103N mutation in MT4 cells assessed as inhibition of viral induced cytopathic effect by MTT method; type: functional, organism-based; details: Human immunodeficiency virus 1, MT4
Summary of the method: (§1)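 MT-4 cells infected with the HIV-1 NNRTI-resistant mutant strain. Viable cells scored at day 5 post-infection by the MTT tetrazolium colorimetric method. […] Values are means ± SD from at least two experiments.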

[6] = test system: Human immunodeficiency virus 1; assay: Antiviral activity against HIV1 with reverse transcriptase Y181C mutation in MT4 cells assessed as inhibition of viral induced cytopathic effect by MTT method; type: functional, organism-based; details: Human immunodeficiency virus 1, MT4
Summary of the method: as §1

[7] = test system: Human immunodeficiency virus 1; assay: Antiviral activity against HIV1 with reverse transcriptase Y188L mutation in MT4 cells assessed as inhibition of viral induced cytopathic effect by MTT method; type: functional, organism-based; details: Human immunodeficiency virus 1, MT4
Summary of the method: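 MT-4 cells infected with the HIV-1 NNRTI-resistant mutant strain. Viable cells scored at day 5 post-infection by the MTT tetrazolium colorimetric method. Values are means ± SD from at least two experiments.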

[8] = Resistance index, Ratio of EC50 for drug-resistant HIV1 with RT IRLL98 mutation in MT4 cells to EC50 for HIV1 NL43 in MT4 cells
[9] = test system: Human immunodeficiency virus 1; assay: Antiviral activity against HIV1 with reverse transcriptase IRLL98 mutation in MT4 cells assessed as inhibition of viral induced cytopathic effect by MTT method; type: functional, organism-based; details: Human immunodeficiency virus 1, MT4
[10] = molecular target: Human immunodeficiency virus type 1 reverse transcriptase (Human immunodeficiency virus 1, UniProt Q72547, V106A); assay: Inhibition of HIV1 reverse transcriptase V106A mutant

| Compound | EC50 [1] [nM] | CC50 at 96 h [2] [nM] | Ratio CC50/EC50 [3] | Ratio EC50 [4] | EC50 [5] [nM] | EC50 [6] [nM] | EC50 [7] [nM] | Ratio EC50 [8] | EC50 [9] [nM] | Ki [10] [nM] |
| --- | --- | --- | --- | --- | --- | --- | --- | --- | --- | --- |
| CCCN(CCC)c1nc(Cc2c(F)cccc2F)cc(=O)[nH]1 | 1780 | > 78000 | >44 |  |  |  |  |  |  |  |
| Cc1c(Cc2c(F)cccc2F)nc(N(C)c2ccccc2)[nH]c1=O | 86 | > 73000 | >849 |  |  |  |  |  |  |  |
| O=c1cc(Cc2c(F)cccc2F)nc(N2CCC3(CC2)OCCO3)[nH]1 | 2220 | > 69000 | >31 |  |  |  |  |  |  |  |
| CCCN(C)c1nc(Cc2c(F)cccc2F)cc(=O)[nH]1 | 9 | 85000 | 9444 |  |  |  |  |  |  |  |
| CC1CCCN(c2nc(Cc3c(F)cccc3F)cc(=O)[nH]2)C1 (configuration not stated) | 32 | > 78000 | >2437 | 13 | > 10000 | 430 | > 10000 | 56 | 1800 |  |
| CCCN(CCC)c1nc(Cc2c(F)cccc2F)c(C)c(=O)[nH]1 | 2090 | > 74000 | >35 |  |  |  |  |  |  |  |
| Cc1c(Cc2c(F)cccc2F)nc(N2CCC3(CC2)OCCO3)[nH]c1=O | 650 | > 66000 | >101 |  |  |  |  |  |  |  |
| O=c1cc(Cc2c(F)cccc2F)nc(-n2cccc2)[nH]1 | 17300 | > 87000 | >5 |  |  |  |  |  |  |  |
| Cc1c(Cc2c(F)cccc2F)nc(N2CCCC(C)C2)[nH]c1=O (configuration not stated) | 18 | > 75000 | >4167 | 32 | > 10000 | 570 | > 10000 | 117 | 2100 |  |
| Cc1c(Cc2c(F)cccc2F)nc(N2CCC(C)CC2)[nH]c1=O | 100 | > 75000 | >750 |  | > 10000 |  | > 10000 |  | > 10000 | 500 |
| CC1CCCCN1c1nc(Cc2c(F)cccc2F)cc(=O)[nH]1 (configuration not stated) | 107 | > 78000 | >729 | 11 | > 10000 | 1140 | > 10000 | 28 | 3000 |  |
| Cc1c(Cc2c(F)cccc2N2CCCC2)nc(N2CCCC2)[nH]c1=O | 620 | > 70000 | >113 |  |  |  |  |  |  | 500 |
| CC1CCN(c2nc(Cc3c(F)cccc3F)cc(=O)[nH]2)CC1 | 35 | > 78000 | >2229 | 37 | > 10000 | 1290 | > 10000 | 131 | 4600 |  |
| Cc1c(Cc2c(F)cccc2F)nc(N2CCCC2)[nH]c1=O | 32 | > 82000 | >2562 | 161 | > 10000 | 5150 | > 10000 |  | > 10000 |  |
| Cc1c(Cc2c(F)cccc2F)nc(N2CCCCC2C)[nH]c1=O (configuration not stated) | 9 | 75000 | 8333 | 16 | > 10000 | 140 | > 10000 | 156 | 1400 |  |
| CCN(CC)c1nc(Cc2c(F)cccc2F)cc(=O)[nH]1 | 133 | > 85000 | >639 |  |  |  |  |  |  |  |
| O=C1Nc2ccc(Cl)cc2C(C#CC2CC2)(C(F)(F)F)O1 (single isomer, unassigned) [EFAVIRENZ] |  | > 300 |  |  | 90 | 6 | 230 |  | 80 |  |
| CC(C)N(C)c1nc(Cc2c(F)cccc2F)cc(=O)[nH]1 | 8 | 85000 | 10625 | 4 | > 10000 | 30 | > 10000 | 22 | 180 |  |
| O=c1cc(Cc2c(F)cccc2N2CCCC2)nc(N2CCCC2)[nH]1 | 710 | > 73000 | >103 |  |  |  |  |  |  |  |
| Cc1c(C(C)c2c(Cl)cccc2Cl)nc(N(C)C)[nH]c1=O (configuration not stated) | 30 | 35000 | 1167 |  |  |  |  |  |  |  |
| O=c1cc(Cc2c(F)cccc2F)nc(N2CCCC2)[nH]1 | 93 | > 86000 | >925 |  | > 10000 | > 10000 | > 10000 |  | > 10000 |  |
| O=c1cc(Cc2c(F)cccc2F)nc(N2CCCCCC2)[nH]1 | 22 | > 78000 | >3545 | 19 | > 10000 | 430 | > 10000 | 64 | 1400 |  |
| Cc1c(C(C)c2c(F)cccc2F)nc(N2CCCCCC2)[nH]c1=O (configuration not stated) | 9 | > 72000 | >8000 |  |  |  |  |  |  |  |
| CCN(C)c1nc(Cc2c(F)cccc2F)cc(=O)[nH]1 | 13 | > 89000 | >6846 | 38 | > 10000 | 500 | > 10000 | 154 | 2000 |  |
| CCN(CC)c1nc(Cc2c(F)cccc2F)c(C)c(=O)[nH]1 | 30 | > 81000 | >2700 |  |  |  |  |  |  |  |
| Cc1c(C(C)c2ccccc2F)nc(N(C)C)[nH]c1=O (configuration not stated) | 6 | 44000 | 7333 |  |  |  |  |  |  |  |
